Laboratory results as given in ChEMBL document CHEMBL1140834, “Identifying the important structural elements of brominated furanones for inhibiting biofilm formation by Escherichia coli” (2008).
Activity calls are given as the source filed them. The calls are words filed in the database; no cut-off is given here.

Columns and labels:
Escherichia coli [1] = assay: Antibacterial activity against Escherichia coli at 60 ug/mL; format: functional, organism-based
Escherichia coli [2] = assay: Inhibition of Escherichia coli biofilm formation at 60 ug/mL; format: functional
In short: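 DsRed-express-labeled E. coli biofilms were grown 24 h at 37 C on 316 L stainless steel coupons, with furanone added to the growth medium. Imaged by confocal microscopy. Biomass, surface coverage and mean thickness were calculated from the images and expressed relative to a no-furanone control. Four replicates.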

Escherichia coli [3] = assay: Antibacterial activity against Escherichia coli RP437/pRSH103 assessed as reduction of colony forming unit at 40 ug/ml after 3 hrs; format: functional
In short: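 Viable counts (CFU/mL) taken before and after 3 h exposure at 37 C. A parallel culture given the same amount of ethanol (0.2%) served as negative control.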

Escherichia coli [4] = assay: Antibacterial activity against Escherichia coli RP437/pRSH103 at 5 to 10 ug/ml; format: functional, organism-based
In short: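 Toxicity followed as growth curves. OD600 of E. coli cultures was monitored over time in LB medium with tetracycline, containing a range of furanone concentrations.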

| Structure (SMILES) | Activity (Escherichia coli [1]) | inhibition at 60 µg/mL (Escherichia coli [2]) | CFU (Escherichia coli [3]) | Activity (Escherichia coli [4]) |
| --- | --- | --- | --- | --- |
| COC1=CC(=O)OC1 | inactive | – | – | – |
| CC1=CC(=C(Br)Br)OC1=O | inactive | 63% | – | – |
| CC1=CC(C)OC1=O (centres undefined) | inactive | – | – | – |
| CC1=C(Br)C(Br)(C(Br)Br)OC1=O (centres undefined) | inactive | – | – | – |
| CC1=C(Br)/C(=C/Br)OC1=O | inactive | 75% | – | – |
| CC1=CC(=O)OC1=O | inactive | – | – | – |
| O=C1OC(=C(Br)Br)C=C1CBr | – | – | 390 mL⁻¹ | – |
| CC1=C(Br)C(C(Br)Br)OC1=O (centres undefined) | inactive | 19% | – | – |
| O=C1O/C(=C\Br)C(Br)=C1CBr | – | – | – | Active |
| O=C1OC(=C(Br)Br)C=C1C(Br)Br | inactive | 80% | – | – |
